Here are results for 23 molecules from ChEMBL document CHEMBL4368901 (J Med Chem, 2019).

Calls of active or inactive are those of the source. The rule behind the calls is not given here.

Series [1] is described as follows: Inhibition of GDH (unknown origin) using NADP+ and glutamate as substrate preincubated for 0.5 hrs followed by substrate addition and measured after 1 hr by EZMTT reagent-based UV-Vis absorbance assay. Set-up: species or system Homo sapiens.
Series [2] relates to A549. Put plainly: Antiproliferative activity against human A549 cells after 5 days by EZMTT reagent-based assay. In kind it is functional, cell-based. As to conditions: A549, 120 h.
The subject of series [3] is A549. Put plainly: Antiproliferative activity against human A549 cells after 5 days by EZMTT reagent-based assay relative to control. In kind it is functional.
The test system of series [4] is H22. Briefly: Antiproliferative activity against mouse H22 cells after 5 days by EZMTT reagent-based assay. In kind it is functional, cell-based. As to conditions: H22, 120 h.
In series [5] the test system is H22. Briefly: Antiproliferative activity against mouse H22 cells after 5 days by EZMTT reagent-based assay relative to control. In kind it is functional.
Series [6] deals with CAKI-1. Put plainly: Antiproliferative activity against human Caki1 cells after 5 days by EZMTT reagent-based assay. In kind it is functional, cell-based. As to conditions: CAKI-1, 120 h.
For series [7], the system named is CAKI-1. Briefly: Antiproliferative activity against human Caki1 cells after 5 days by EZMTT reagent-based assay relative to control. In kind it is functional.
Series [8] concerns HCT-116. Briefly: Antiproliferative activity against human HCT116 cells after 5 days by EZMTT reagent-based assay. In kind it is functional, cell-based. The settings on record: HCT-116, 120 h.
Series [9] deals with HCT-116. Put plainly: Antiproliferative activity against human HCT116 cells after 5 days by EZMTT reagent-based assay relative to control. In kind it is functional.
Series [10] in a line: Drug uptake in human Caki1 cells after 24 hrs using gold nanoparticles by microspectrometric based Raman spectra assay. The settings on record: caki-1, 24 h. In kind it is ADME, cell-based. The gist of the method: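 Compound was premixed 1:1 with nanogold particles, at up to 2 µM. Glutamine-dependent Caki-1 cells were treated for 3, 9, 16 and 24 h, then SERS spectra were collected. Signal at 1352 cm^-1 served as the compound marker for cellular concentration.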

Series [11] is described as follows: Drug uptake in human Caki1 cells up to 2 uM after 24 hrs without gold nanoparticles by microspectrometric analysis based Raman spectra assay. The settings on record: caki-1, 24 h. In kind it is ADME, cell-based.
For series [12], the target named is T1, Glutaminase kidney isoform, mitochondrial (Homo sapiens, UniProt O94925).
T1 sequence (O94925 whole entry): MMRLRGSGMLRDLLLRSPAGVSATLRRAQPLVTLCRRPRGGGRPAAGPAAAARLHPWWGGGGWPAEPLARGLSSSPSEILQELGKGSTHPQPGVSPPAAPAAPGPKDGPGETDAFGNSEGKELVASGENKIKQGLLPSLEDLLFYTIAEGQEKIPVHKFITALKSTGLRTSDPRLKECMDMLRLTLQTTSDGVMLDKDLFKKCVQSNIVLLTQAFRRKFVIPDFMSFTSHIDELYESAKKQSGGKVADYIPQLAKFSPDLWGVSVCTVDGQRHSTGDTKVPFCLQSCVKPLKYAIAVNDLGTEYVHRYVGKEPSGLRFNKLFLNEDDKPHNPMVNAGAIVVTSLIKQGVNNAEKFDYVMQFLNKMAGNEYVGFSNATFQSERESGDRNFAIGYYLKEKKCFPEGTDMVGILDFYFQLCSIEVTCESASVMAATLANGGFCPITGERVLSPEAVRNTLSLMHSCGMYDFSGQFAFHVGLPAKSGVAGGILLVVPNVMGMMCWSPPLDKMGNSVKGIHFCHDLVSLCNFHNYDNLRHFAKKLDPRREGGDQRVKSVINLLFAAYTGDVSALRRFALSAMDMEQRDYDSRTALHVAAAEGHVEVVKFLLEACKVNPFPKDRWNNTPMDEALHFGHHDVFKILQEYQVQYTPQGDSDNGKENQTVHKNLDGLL
Briefly: Inhibition of human KGA preincubated for 15 to 30 mins followed by substrate addition and measured after 3 to 4 hrs by GDH-EZMTT reagent-based GDH coupled assay.

The nature of series [13]: Metabolic stability in mouse liver microsomes at 50 uM after 4 hrs in presence of NADPH by HPLC analysis. In kind it is ADME, Microsome. The settings on record: read-out: Stability. In short, it runs like this: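 Compound was incubated with mouse liver microsomes for 4 h, with coumarin as the control. The remaining level was quantified by HPLC using UV absorbance at 254 nm.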
Background: Microsomes from liver hold many membrane-bound enzymes, among them those of drug oxidation.

The subject of series [14] is A549. Put plainly: Induction of ROS generation in human A549 cells at 10 uM after 12 hrs by DCFH-DA staining-based fluorescence microscopic analysis. In kind it is functional, cell-based. The gist of the method: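 A549 cells were seeded at 10000 per well and exposed to compound at 0, 3 or 10 µM for 12 h. ROSUP at 100 µg/ml served as the positive control, alongside untreated cells. ROS was then assessed.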

One may read the IC50 as the midpoint of a concentration-inhibition curve. Turning to `Cn1ccc(CC(=O)Nc2nnc(CCSCCc3nnc(NC(=O)Cc4ccn(C)c4)s3)s2)c1`, the IC50 was more than 13000 nM in series [1] and 2200 nM in the series on A549 [2]. The same molecule displayed an Imax in the series with A549 [3] of 80%.

Take `Cn1cc(CC(=O)Nc2nnc(CCSCCc3nnc(NC(=O)Cc4cn(C)c5ccccc45)s3)s2)c2ccccc21`: the IC50 is more than 13000 nM in series [1]; 2900 nM in the series with A549 [2]; more than 10000 nM with H22 [4]; 3920 nM in the series on CAKI-1 [6]; 2200 nM in the series with HCT-116 [8]. Further, the Imax in the series with A549 [3] is 80%; in the series on H22 [5] it was 42%; in the series with CAKI-1 [7], 85%; with HCT-116 [9], 93%. The Drug uptake entry in [10] is listed as “Dose-dependent effect”; in [11] it was “Not Active”.

`O=C(Nc1nnc(CCSCCc2nnc(NC(=O)C34CC5CC(CC(C5)C3)C4)[se]2)[se]1)C12CC3CC(CC(C3)C1)C2`: the IC50 in series [1] was more than 13000 nM; in series [12], 1700 nM; with A549 [2], more than 13000 nM. Moreover, in the series on A549 [3], the Imax is 0%.

With `Cn1cc(CC(=O)Nc2nnc(CCCCc3ccc(NC(=O)Cc4cccc(OC(F)(F)F)c4)nn3)[se]2)c2ccccc21`, the IC50 in series [1] is more than 13000 nM; in the series on A549 [2] it was 17 nM; in the series with H22 [4], more than 10000 nM; with CAKI-1 [6] it was 14 nM; in the series on HCT-116 [8] it was 9 nM. In addition, the Imax was found to be 80% in the series on A549 [3], 10% in the series on H22 [5], 90% in the series with CAKI-1 [7] and 92% in the series on HCT-116 [9].

Turning to `Nc1nnc(CCSCCc2nnc(NC(=O)C34CC5CC(CC(C5)C3)C4)[se]2)[se]1`, the IC50 was more than 13000 nM in series [1], 8000 nM in [12] and more than 13000 nM with A549 [2]. The Imax in the series on A549 [3] is 0%.

For `Nc1nnc(CCSCCc2nnc(NC(=O)Cc3ccccc3)s2)s1`, the IC50 (in series [1]; with A549 [2]) was more than 13000 nM each time.

For `O=C(Cc1ccccc1)Nc1nnc(CCSCCc2nnc(NC(=O)Cc3ccccc3)s2)s1`, the IC50 in [1] was more than 13000 nM; in the series on A549 [2] it was 420 nM; in the series on CAKI-1 [6], 1160 nM; in the series with HCT-116 [8], 540 nM. The Imax with A549 [3] is on record as 72%; in the series with H22 [5] it was 29%; with CAKI-1 [7], 73%; with HCT-116 [9], 69%.

As for `Nc1nnc(CCSCCc2nnc(NC(=O)CC34CC5CC(CC(C5)C3)C4)[se]2)[se]1`, the IC50 was more than 13000 nM in [1], 300 nM in series [12] and 5000 nM with A549 [2]. In the series on A549 [3], this molecule had an Imax of 60%.

As for `O=c1ccc2ccccc2o1` [COUMARIN], the remaining at 4 h, 50 µM in series [13] was found to be 14%.

Regarding `Cn1ccc(CC(=O)Nc2nnc(CCSCCc3nnc(N)[se]3)[se]2)c1`, the IC50 is more than 13000 nM in series [1], 2100 nM in series [12] and more than 13000 nM in the series with A549 [2].

As for `c1ccc(CNc2nnc(CCSCCc3nnc(NCc4ccccc4)[se]3)[se]2)cc1`, the IC50 (in [1]; in series [12]; in the series on A549 [2]) was more than 13000 nM in each case. Besides, in the series on A549 [3], the Imax turned out to be 0%.

Regarding `COc1ccc(Nc2nnc(CCSCCc3nnc(Nc4ccc(OC)cc4)[se]3)[se]2)cc1`, the IC50 (in series [1]; in series [12]; in the series with A549 [2]) was more than 13000 nM throughout. In addition, the Imax in the series with A549 [3] amounted to 0%.

Turning to `Nc1nnc(CCCCc2nnc(NC(=O)Cc3ccccc3)s2)s1`, the IC50 (in series [1]; in [12]; in the series with A549 [2]) was more than 13000 nM in each case. The molecule also gave an Imax in the series on A549 [3] of 0%.

As to `Nc1nnc(CCSCCc2nnc(NC(=O)Cc3ccccc3)[se]2)[se]1`, the figures for the IC50 (in series [1]; in series [12]; with A549 [2]) were more than 13000 nM, 2800 nM and more than 13000 nM, respectively.

Turning to `c1ccc(CCNc2nnc(CCSCCc3nnc(NCCc4ccccc4)[se]3)[se]2)cc1`, the IC50 (in [1]; in series [12]; with A549 [2]) was more than 13000 nM each time. The molecule also had an Imax in the series on A549 [3] of 0%.

For `Cn1ccc(CC(=O)Nc2nnc(CCSCCc3nnc(NC(=O)Cc4ccn(C)c4)[se]3)[se]2)c1`, the results for the IC50 (in series [1]; in the series on A549 [2]) were more than 13000 nM and 1000 nM, respectively. For the same molecule, the Imax with A549 [3] is listed as 82%.

With `Cn1cc(CC(=O)Nc2nnc(CCSCCc3nnc(N)[se]3)[se]2)c2ccccc21`, the IC50 in series [1] is more than 13000 nM; in [12], 1100 nM; with A549 [2] it was more than 13000 nM. The Drug uptake entry in series [10] is “Dose-dependent effect”; in [11] it was “Not Active”.

On to `O=C(Cc1cccc(OC(F)(F)F)c1)Nc1ccc(CCCCc2nnc(NC(=O)Cn3cc(F)c(=O)[nH]c3=O)[se]2)nn1`, for which the IC50 in series [1] was more than 13000 nM; in [12], 20 nM; in the series with A549 [2], 460 nM. The molecule also came in with an Imax in the series with A549 [3] of 91%. Moreover, the result in the series with A549 [14] was Active.

As for `O=C(Cc1ccccc1)Nc1nnc(CCSCCc2nnc(NC(=O)Cc3ccccc3)[se]2)[se]1`, the IC50 in series [1] was more than 13000 nM; with A549 [2], 230 nM. The Imax with A549 [3] worked out at 82%.

For the molecule `Cn1cc(CC(=O)Nc2nnc(CCSCCc3nnc(N)s3)s2)c2ccccc21`, the IC50 in series [1] was more than 13000 nM; in series [12], 1400 nM; with A549 [2], more than 13000 nM.

As for `O=c1c2ccccc2[se]n1CCCCCCn1[se]c2ccccc2c1=O`, the IC50 was found to be 840 nM in the series on H22 [4], 1290 nM in the series on CAKI-1 [6] and 2170 nM with HCT-116 [8]. For the same molecule, the Imax with H22 [5], in the series with CAKI-1 [7] and in the series with HCT-116 [9] was 100% each time.

As to `Cn1cc(CC(=O)Nc2nnc(CCSCCc3nnc(NC(=O)Cc4cn(C)c5ccccc45)[se]3)[se]2)c2ccccc21`, the IC50 is more than 13000 nM in [1]; 110 nM in the series on A549 [2]; 1380 nM with H22 [4]; 400 nM with CAKI-1 [6]; 320 nM in the series on HCT-116 [8]. The Imax is given as 81% in the series with A549 [3], 71% in the series with H22 [5], 87% in the series with CAKI-1 [7] and 94% in the series with HCT-116 [9]. Also, the Drug uptake result in series [10] is listed as “Dose-dependent effect”; in series [11], “Not Active”.

For the molecule `Cn1ccc(CC(=O)Nc2nnc(CCSCCc3nnc(N)s3)s2)c1`, the IC50 in series [1] is more than 13000 nM; in series [12], 5100 nM; in the series on A549 [2], more than 13000 nM.
